Experimental data from ChEMBL document CHEMBL1123109, “Alkyl esters of 3-adenin-9-yl-2-hydroxypropanoic acid: a new class of broad-spectrum antiviral agents” (1985).
In brackets after ≈: the same amount, converted by molar mass.

Key:
Assay type in all cases: functional
[1] = test system: Vesicular stomatitis virus; assay: Inhibition of Vesicular stomatitis virus induced cytopathicity in BALB/3T3 cells.; settings: in Mus musculus
Procedure, shortened: (§1)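 Vesicular stomatitis virus was inoculated at 100 CCID50 (100× the dose infecting 50% of cells) in each cell type: human embryonic skin-muscle fibroblasts, LR-strain trisomy-21 fibroblasts, HEp-2, CV-1, BS-C-1, Balb/3T3, RK13, human kidney, HeLa and Vero. CPE was read at 1–2 days in every cell type, once complete in untreated infected controls. The MIC is the concentration giving a 50% reduction in cytopathogenicity.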

[2] = test system: Vesicular stomatitis virus; assay: Inhibition of Vesicular stomatitis virus induced cytopathicity in BS-C-1 cells.; procedure, shortened: as §1
[3] = test system: Vesicular stomatitis virus; assay: Inhibition of Vesicular stomatitis virus induced cytopathicity in CV-1 cells.; procedure, shortened: as §1
[4] = test system: Vesicular stomatitis virus; assay: Inhibition of Vesicular stomatitis virus induced cytopathicity in E6SM cells.; procedure, shortened: as §1
[5] = test system: HK; assay: Minimum inhibitory concentration which is required to reduce virus-induced cytopathogenicity by 50% against Vesicular stomatitis virus in human kidney,; procedure, shortened: as §1
[6] = test system: Vesicular stomatitis virus; assay: Inhibition of Vesicular stomatitis virus induced cytopathicity in HEp-2 cells.; procedure, shortened: as §1
[7] = test system: Coxsackievirus B4; assay: Inhibition of Coxsackie B4 virus induced cytopathicity in HeLa cells.; settings: Enterovirus B
[8] = test system: Vesicular stomatitis virus; assay: Inhibition of Vesicular stomatitis virus induced cytopathicity in HeLa cells.; procedure, shortened: as §1
[9] = test system: HeLa; assay: Cytotoxic concentration against HeLa cells.; settings: Homo sapiens
Procedure, shortened: (§2)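 Uninfected cells were incubated with compound for the same duration as the matching antiviral assay. The minimum cytotoxic concentration is the lowest one causing a microscopically detectable change in normal cell morphology.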

[10] = test system: PRK; assay: Cytotoxic concentration against PRK cells.; settings: Oryctolagus cuniculus; procedure, shortened: as §2
[11] = test system: Human alphaherpesvirus 1; assay: Inhibition of HSV-1 induced cytopathicity in PRK cells.
[12] = test system: Vaccinia virus; assay: Inhibition of Vaccinia virus induced cytopathicity in PRK cells.; settings: Orthopoxvirus vaccinia
[13] = test system: Vesicular stomatitis virus; assay: Inhibition of Vesicular stomatitis virus induced cytopathicity in PRK cells.
[14] = species: Oryctolagus cuniculus; assay: Inhibitory effects on DNA, RNA, and Protein synthesis in rabbit kidney cells was evaluated for incorporation of [4,5-3H]leucine; settings: read-out: ID50 (the source's name)
[15] = species: Oryctolagus cuniculus; assay: Inhibitory effects on DNA, RNA, and Protein synthesis in rabbit kidney cells was evaluated for incorporation of [5-3H]-Urd; settings: read-out: ID50 (the source's name)
[16] = test system: Vesicular stomatitis virus; assay: Inhibition of Vesicular stomatitis virus induced cytopathicity in RK13 cells.; procedure, shortened: as §1
[17] = test system: Vesicular stomatitis virus; assay: Inhibition of Vesicular stomatitis virus induced cytopathicity in T-21 cells.; procedure, shortened: as §1
[18] = test system: Vero; assay: Cytotoxic concentration against Vero cells.; settings: Chlorocebus sabaeus; procedure, shortened: as §2
[19] = test system: Sindbis virus; assay: Inhibition of Sindbis virus induced cytopathicity in vero cells.
[20] = test system: Vesicular stomatitis virus; assay: Inhibition of Vesicular stomatitis virus induced cytopathicity in Vero cells.; procedure, shortened: as §1
[21] = test system: Measles morbillivirus; assay: Inhibition of Measles virus induced cytopathicity in vero cells.
[22] = test system: Human respirovirus 3; assay: Inhibition of parainfluenza virus-3 induced cytopathicity in vero cells.
[23] = test system: Mammalian orthoreovirus 1; assay: Inhibition of Reo virus-1 induced cytopathicity in vero cells.
[24] = test system: Poliovirus 1; assay: Inhibition of polio virus 1 induced cytopathicity in HeLa cells.; settings: Enterovirus C
[25] = species: Oryctolagus cuniculus; assay: Inhibitory effects on DNA, RNA, and Protein synthesis in rabbit kidney cells was evaluated for incorporation of [methyl-3H]dThd]; settings: read-out: ID50 (the source's name)

Row | Structure (SMILES) | MIC [1] | MIC [2] | MIC [3] | MIC [4] | MIC [5] | MIC [6] | MIC [7] | MIC [8] | MCC [9] | MCC [10] | MIC [11] | MIC [12] | MIC [13] | MIC [16] | MIC [17] | MCC [18] | MIC [19] | MIC [20] | MIC [21] | MIC [22] | also measured
1 | Nc1ncnc2c1ncn2C[C@H](O)CO [(S)-DHPA] | > 400 µg/mL | > 400 µg/mL | > 400 µg/mL | 15 µg/mL (≈ 71.7 µM) | 50 µg/mL (≈ 239 µM) | 4 µg/mL (≈ 19.1 µM) | > 400 µg/mL | 30 µg/mL (≈ 143 µM) | > 400 µg/mL | > 400 µg/mL | > 400 µg/mL | 30 µg/mL (≈ 143 µM) | 15 µg/mL (≈ 71.7 µM) | 150 µg/mL (≈ 717 µM) | 20 µg/mL (≈ 95.6 µM) | > 400 µg/mL | > 400 µg/mL | 200 µg/mL (≈ 956 µM) | 30 µg/mL (≈ 143 µM) | 20 µg/mL (≈ 95.6 µM) | IC50 [14]: > 400 µg/mL; IC50 [15]: > 400 µg/mL; MIC [23]: 200 µg/mL (≈ 956 µM); MIC [24]: > 400 µg/mL; IC50 [25]: > 326 µg/mL
2 | Nc1ncnc2c1ncn2CC(O)C(=O)OCCO (centres undefined) | > 400 µg/mL | > 400 µg/mL | > 400 µg/mL | 70 µg/mL (≈ 262 µM) | 200 µg/mL (≈ 748 µM) | 3 µg/mL (≈ 11.2 µM) | > 400 µg/mL | 70 µg/mL (≈ 262 µM) | > 400 µg/mL | > 400 µg/mL | > 400 µg/mL | 70 µg/mL (≈ 262 µM) | 30 µg/mL (≈ 112 µM) | 100 µg/mL (≈ 374 µM) | 30 µg/mL (≈ 112 µM) | > 400 µg/mL | > 400 µg/mL | 150 µg/mL (≈ 561 µM) | 30 µg/mL (≈ 112 µM) | > 200 µg/mL | IC50 [14]: > 400 µg/mL; IC50 [15]: > 400 µg/mL; MIC [23]: > 200 µg/mL; MIC [24]: > 400 µg/mL; IC50 [25]: > 314 µg/mL
3 | COCCOC(=O)C(O)Cn1cnc2c(N)ncnc21 (centres undefined) | > 400 µg/mL | > 400 µg/mL | > 400 µg/mL | 7 µg/mL (≈ 24.9 µM) | > 400 µg/mL | 7 µg/mL (≈ 24.9 µM) | > 400 µg/mL | 20 µg/mL (≈ 71.1 µM) | > 400 µg/mL | > 400 µg/mL | > 400 µg/mL | 30 µg/mL (≈ 107 µM) | 7 µg/mL (≈ 24.9 µM) | 70 µg/mL (≈ 249 µM) | 15 µg/mL (≈ 53.3 µM) | > 400 µg/mL | > 400 µg/mL | 300 µg/mL (≈ 1070 µM) | 400 µg/mL (≈ 1420 µM) | 300 µg/mL (≈ 1070 µM) | MIC [23]: 70 µg/mL (≈ 249 µM); MIC [24]: > 400 µg/mL
4 | CC(C)OC(=O)C(O)Cn1cnc2c(N)ncnc21 (centres undefined) | > 400 µg/mL | > 400 µg/mL | > 400 µg/mL | 3 µg/mL (≈ 11.3 µM) | 300 µg/mL (≈ 1130 µM) | 7 µg/mL (≈ 26.4 µM) | > 400 µg/mL | 30 µg/mL (≈ 113 µM) | > 400 µg/mL | > 400 µg/mL | > 400 µg/mL | 3 µg/mL (≈ 11.3 µM) | 3 µg/mL (≈ 11.3 µM) | 1 µg/mL (≈ 3.77 µM) | 1 µg/mL (≈ 3.77 µM) | > 400 µg/mL | > 400 µg/mL | 200 µg/mL (≈ 754 µM) | 150 µg/mL (≈ 565 µM) | 70 µg/mL (≈ 264 µM) | MIC [23]: 40 µg/mL (≈ 151 µM); MIC [24]: > 400 µg/mL
5 | Nc1ncnc2c1ncn2CC(O)C(=O)OCc1ccco1 (centres undefined) | > 40 µg/mL | > 40 µg/mL | > 40 µg/mL | 40 µg/mL (≈ 132 µM) | > 40 µg/mL | 4 µg/mL (≈ 13.2 µM) | > 40 µg/mL | 7 µg/mL (≈ 23.1 µM) | 40 µg/mL | 40 µg/mL | > 40 µg/mL | 10 µg/mL (≈ 33 µM) | 15 µg/mL (≈ 49.5 µM) | > 40 µg/mL | 7 µg/mL (≈ 23.1 µM) | 40 µg/mL | > 40 µg/mL | > 40 µg/mL | > 40 µg/mL | 15 µg/mL (≈ 49.5 µM) | MIC [23]: 30 µg/mL (≈ 98.9 µM); MIC [24]: > 40 µg/mL
6 | CCOC(=O)C(O)Cn1cnc2c(N)ncnc21 (centres undefined) | > 400 µg/mL | > 400 µg/mL | > 400 µg/mL | 7 µg/mL (≈ 27.9 µM) | 200 µg/mL (≈ 796 µM) | 7 µg/mL (≈ 27.9 µM) | > 400 µg/mL | 4 µg/mL (≈ 15.9 µM) | > 400 µg/mL | > 400 µg/mL | > 400 µg/mL | 3 µg/mL (≈ 11.9 µM) | 1 µg/mL (≈ 3.98 µM) | 2 µg/mL (≈ 7.96 µM) | 1 µg/mL (≈ 3.98 µM) | > 400 µg/mL | > 400 µg/mL | 400 µg/mL (≈ 1590 µM) | 20 µg/mL (≈ 79.6 µM) | 20 µg/mL (≈ 79.6 µM) | MIC [23]: 40 µg/mL (≈ 159 µM); MIC [24]: > 400 µg/mL
7 | Nc1ncnc2c1ncn2CC(O)C(=O)OC1CCCCC1 (centres undefined) | 70 µg/mL (≈ 229 µM) | 40 µg/mL (≈ 131 µM) | > 200 µg/mL | 7 µg/mL (≈ 22.9 µM) | > 200 µg/mL | 2 µg/mL (≈ 6.55 µM) | > 100 µg/mL | 30 µg/mL (≈ 98.3 µM) | 100 µg/mL | 100 µg/mL | 100 µg/mL (≈ 328 µM) | 3 µg/mL (≈ 9.83 µM) | 1 µg/mL (≈ 3.28 µM) | 70 µg/mL (≈ 229 µM) | 1 µg/mL (≈ 3.28 µM) | 100 µg/mL | > 100 µg/mL | > 100 µg/mL | 15 µg/mL (≈ 49.1 µM) | > 40 µg/mL | MIC [23]: 7 µg/mL (≈ 22.9 µM); MIC [24]: > 100 µg/mL
8 | CC(C)(C)OC(=O)C(O)Cn1cnc2c(N)ncnc21 (centres undefined) | > 400 µg/mL | > 400 µg/mL | > 400 µg/mL | 150 µg/mL (≈ 537 µM) | > 400 µg/mL | 40 µg/mL (≈ 143 µM) | > 400 µg/mL | 150 µg/mL (≈ 537 µM) | > 400 µg/mL | > 400 µg/mL | > 400 µg/mL | 150 µg/mL (≈ 537 µM) | 150 µg/mL (≈ 537 µM) | 30 µg/mL (≈ 107 µM) | 15 µg/mL (≈ 53.7 µM) | > 400 µg/mL | > 400 µg/mL | > 400 µg/mL | 150 µg/mL (≈ 537 µM) | 150 µg/mL (≈ 537 µM) | MIC [23]: 150 µg/mL (≈ 537 µM); MIC [24]: > 400 µg/mL
9 | CCC(C)OC(=O)C(O)Cn1cnc2c(N)ncnc21 (centres undefined) | > 400 µg/mL | > 400 µg/mL | > 400 µg/mL | 1 µg/mL (≈ 3.58 µM) | > 400 µg/mL | 7 µg/mL (≈ 25.1 µM) | > 400 µg/mL | 30 µg/mL (≈ 107 µM) | > 400 µg/mL | > 400 µg/mL | > 400 µg/mL | 3 µg/mL (≈ 10.7 µM) | 1 µg/mL (≈ 3.58 µM) | 15 µg/mL (≈ 53.7 µM) | 1 µg/mL (≈ 3.58 µM) | > 400 µg/mL | 300 µg/mL (≈ 1070 µM) | 150 µg/mL (≈ 537 µM) | 40 µg/mL (≈ 143 µM) | 200 µg/mL (≈ 716 µM) | MIC [23]: 70 µg/mL (≈ 251 µM); MIC [24]: > 400 µg/mL
